Rows were chosen to be rich in hits. Some 2.5% of all compounds tested hit in one or more screens of this group.
HGIII-sPLA2 inh: human group III sPLA2 inhibitors, primary screen, biochemical, QFRET, BODIPY PC-A2 liposome substrate; 370,000 tested, 0.56% active; QFRET BODIPY PC-A2 liposome hydrolysis, fluorescence; inhibition, % at 12.2 µM; Group 3 secretory phospholipase A2 (Homo sapiens), Q9NZ20;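 active = inhibition above mean plus 3 SD of compounds lying within the high and low control bounds, cut at about 19% in these data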;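 note: 0% = median of test compound wells and 100% = no enzyme DMSO wells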
NTR1 agonist: agonists of human NTR1, primary screen, imaging, U2OS cells, beta-arrestin-GFP, high content; Neurotensin receptor type 1 (Homo sapiens), P30989; NTR1-U2OS beta-arrestin-GFP spot imaging, agonist mode; activation, % at 20 µM; 330,000 tested, 0.17% active; AID 493036, 2011;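 active = activation at or above 40% of the spot to cytoplasm intensity ratio, with at least 20 cells analyzed; inconclusive = wells under 20 cells, flagged as cytotoxic or low count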;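 note: 0% = DMSO without peptide and 100% = 100 nM NTR1 peptide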
MC4R barr agon: MC4R agonists recruiting beta-arrestin, primary screen, cell-based, luminescence, agonist arm of biased-ligand search; Melanocortin receptor 4 (Homo sapiens), P32245; U2OS MC4R beta-arrestin complementation; percent of melanotan II response, DMSO zero; activation, % at 8.9 µM; 360,000 tested, 0.98% active;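 active = activation above a per-plate cutoff, the mean activation of sample wells on that plate plus 3 SD, cut at about 8% in these data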
Target sequence (P32245 whole entry, looked up): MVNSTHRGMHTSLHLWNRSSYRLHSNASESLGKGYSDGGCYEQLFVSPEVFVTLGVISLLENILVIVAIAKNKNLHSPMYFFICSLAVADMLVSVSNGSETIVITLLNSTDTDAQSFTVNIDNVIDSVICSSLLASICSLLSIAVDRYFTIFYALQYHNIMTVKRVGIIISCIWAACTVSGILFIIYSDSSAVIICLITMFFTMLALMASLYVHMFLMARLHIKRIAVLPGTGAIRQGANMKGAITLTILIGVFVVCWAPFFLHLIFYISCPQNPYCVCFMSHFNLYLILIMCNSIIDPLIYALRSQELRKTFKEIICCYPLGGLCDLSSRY
MC4R antagonist: MC4R antagonists of cAMP signaling, primary screen, cell-based, TR-FRET, antagonist arm of biased-ligand search. Melanocortin receptor 4 (Homo sapiens), P32245. MC4R-expressing cells, MTII-stimulated cAMP, LANCE TR-FRET. inhibition, % at 6.5 µM. 360,000 tested, 0.48% active;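 active = inhibition above its plate's cutoff, the mean of tested wells on that plate plus 3 SD, cut at about 29% in these data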;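 note: 0% = Melanotan II alone and 100% = Melanotan II plus saturating MCL0020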
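System: U2OS cells stably expressing human melanocortin 4 receptor (MC4R). Reagent: Melanotan II challenge after compound preincubation. Doses: 6.5 µM. Times: 30-min compound, 1-h challenge, 1-h detection, room temperature. Measured by: TR-FRET with Eu-cAMP and labeled anti-cAMP, 671 nm. Replicates: singlicate.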
Bfl-1 A1 inh: caspase 3/7 activation in MEF A1-2A-BIM cells, primary screen, A1 inhibitor project, cell-based, luminescence, HTS | Caspase-Glo 3/7 luminescence, 3 h; percent of clofoctol response, vehicle zero | caspase activation, % (test concentration not listed) | 330,000 tested, 0.066% active;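 active = over half of replicate activation scores above 10%, or exactly half above 10 with the replicate mean above 10; inconclusive = replicate mean below 10 yet half the replicates above 10; inactive = over half of replicates below 10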
Granule exo inh: LAMP-1 surface exposure blockers, TALL-104 cells – cell-based, flow cytometry, MLPCN library, primary screen; 360,000 tested, 0.66% active; TALL-104 LAMP-1 surface exposure; cells stimulated with thapsigargin and PMA; inhibition, % at 10 µM;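 active = inhibition above about 55%, limit read from the data; inconclusive = no clear call, values can overlap the other calls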
MC4R barr conf: MC4R beta-arrestin agonists, retest, confirmation, cell-based, luminescence, U2OS; U2OS MC4R beta-arrestin recruitment; scaled DMSO 0%, Melanotan II 100%; 2,400 tested, 31% active; shares compounds with MC4R barr agon; activation, % at 8.9 µM;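 active = mean activation across replicates above the hit cutoff set in the earlier primary screen, cut at about 8% in these data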
MOR DOR agonist: agonists of MOR-DOR heterodimerization, counter-screen for MC4R biased agonist project, cell-based, luminescence | 2,400 tested, 5.8% active | shares compounds with MC4R barr agon | U2OS PathHunter beta-arrestin, beta-gal luminescence; percent of deltorphin B response, DMSO zero | activation, % at 9.2 µM;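 active = mean activation across replicates exceeds the hit threshold derived in the earlier primary screen, cut at about 18% in these data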;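 note: 100% = deltorphin B at 0.9 µM final and 0% = DMSO alone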
Active calls of the source: *; ? = inconclusive; . = no result given.

SMILES	HGIII-sPLA2 inh	NTR1 agonist	MC4R barr agon	MC4R antagonist	Bfl-1 A1 inh	Granule exo inh	MC4R barr conf	MOR DOR agonist
C=CCNc1nc(Nc2ccc([N+](=O)[O-])cc2)nc(N2CCCC2)n1	-3	4	-2	11	1	3	.	.
O=C(N/N=C/c1coc2ccccc2c1=O)c1ccccc1	-2	-1	-4	2	1	-1	.	.
CC(C)(C)C1CCC(C(=O)Nc2ccccc2)CC1 (stereo not given)	0	2	10*	-5	0	6	2	6
O=C(OCCN1CCOCC1)c1ccccc1Cl	16	-1	0	12	0	4	.	.
Fc1ccccc1-c1nc(NCc2ccco2)c2ccccc2n1	-18	0	1	-1	-1	-9	.	.
COc1ccc(-c2nc3ccccc3c(=O)n2Cc2ccccc2)cc1COc1ccc(NC(C)=O)cc1	1	.	.	.	.	.	.	.
Cc1nc(NC(=O)c2ccc(-c3cc4ccccc4oc3=O)cc2)ccc1Br	13	-1	1	4	1	-3	.	.
COc1cc(C(=O)NC(=S)Nc2ccc(Cc3ccncc3)cc2)cc(OC)c1OC	-4	12	-2	12	1	-6	.	.
O=C(NC(=S)NCCC1=CCCCC1)c1ccco1	-8	3	10*	10	-1	-3	-1	7
COc1cc(/C=C2\CC/C(=C\c3cc(OC)c(O)c(OC)c3)C2=O)cc(OC)c1O	2	5	21*	-8	0	-1	56*	35*
COC(=O)c1ccc(C2C(Oc3ccc(OC)cc3)C(=O)N2CCc2ccc(OC)c(OC)c2)cc1 (stereo not given)	14	4	6	1	0	-2	.	.
O=C1N(Nc2ccccc2)C(c2ccc(Br)cc2)C12CCCCC2 (stereo not given)	-2	7	24*	-2	1	-2	10*	5
